# Data: ChEMBL document CHEMBL1123989, “Effects of addition of a 2-methyl group to ethyl nipecotates (beta-meperidines) on receptor affinities and opiate agonist/antagonist activities” (J Med Chem, 1988)
# Activity calls are given as the source filed them.
# What was measured:
# Mus musculus [1] = test: Effective dose to show narcotic analgesic activity was evaluated in mouse tail-flick test when administered subcutaneously; format: functional; settings: sc
# Procedure, shortened: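 Male Swiss-Webster mice (21-28 g), pretested twice; heat lamp set for a 2-4 s baseline flick with a 6.5 s cut-off. Three doses, 10 mice/dose, given sc. Latency read at 10-60 min. % of maximum possible increase taken at peak effect. ED50 with 95% CL from a log-dose probit plot (Litchfield–Wilcoxon).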
# Mus musculus [2] = test: Antagonistic activity to show narcotic effect induced by subcutaneous administration of 21.08 umol/kg of morphine in mouse tail-flick test; format: functional
# Procedure, shortened: (§1)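 Male Swiss-Webster mice. Tail-flick latency read at 10, 20, 30, 45 and 60 min. % antagonism = 100 − (% agonism with morphine)/0.80, taken at peak effect. AD50 with 95% CL by Litchfield–Wilcoxon from the log-dose plot.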
# [3] = target: Kappa-type opioid receptor (Cavia porcellus, UniProt P41144); test: Binding affinity at Opioid receptor kappa 1 in guinea pig brain membrane determined by using [3H]U-69593 as radioligand; format: cell membranes
# Procedure, shortened: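 Guinea pig brain membranes prepared as for the rat assay (Tris pH 7.7, 1 h 37 °C preincubation). Displacement of [3H]U69,593 over 1 h at 25 °C, then filtered. Nonspecific binding with 1.0 μM unlabeled U69,593. Curves repeated twice at two tracer concentrations. Values by LIGAND analysis.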
# [4] = target: Delta-type opioid receptor (Rattus norvegicus, UniProt P33533); test: Binding affinity at Opioid receptor delta 1 in rat brain membrane was determined by using curve -fitting LIGAND([3H]DHM, [3H]DADL, [3H]DSLET, [3H]EKC); format: cell membranes
# Procedure, shortened: (§2)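 Rat brain membranes in Tris pH 7.7, preincubated 1 h at 37 °C to strip endogenous opioids. 12 mg tissue per tube with tritiated ligand plus competitor, 1 h at 25 °C, then filtered. Nonspecific binding defined with 1.0 μM unlabeled form of the tracer. Each curve run twice at two tracer concentrations. Affinities from simultaneous LIGAND curve-fitting.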
# Mu-type opioid receptor = Mu-type opioid receptor (Rattus norvegicus, UniProt P33535); test: Binding affinity at Opioid receptor mu 1 in rat brain membrane was determined by using curve-fitting ligands ([3H]DHM, [3H]DADL, [3H]DSLET, [3H]EKC); format: cell membranes; procedure, shortened: as §2
# Mus musculus [5] = test: Antagonistic activity to show narcotic effect induced by subcutaneous administration of 21.08 umol/Kg of morphine in mouse tail-flick test; NA=No antagonism; format: functional, organism-based; procedure, shortened: as §1
# Sequence of Delta-type opioid receptor (P33533 whole entry): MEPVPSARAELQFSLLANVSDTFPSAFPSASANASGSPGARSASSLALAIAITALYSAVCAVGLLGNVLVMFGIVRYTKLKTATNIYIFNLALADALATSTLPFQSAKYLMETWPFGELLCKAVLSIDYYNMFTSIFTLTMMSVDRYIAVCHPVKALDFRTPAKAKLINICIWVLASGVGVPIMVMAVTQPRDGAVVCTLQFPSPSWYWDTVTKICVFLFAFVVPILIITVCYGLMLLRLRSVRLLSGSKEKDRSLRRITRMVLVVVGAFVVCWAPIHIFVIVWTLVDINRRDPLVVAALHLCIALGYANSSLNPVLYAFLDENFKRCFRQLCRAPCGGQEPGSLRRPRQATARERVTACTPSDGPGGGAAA
# Sequence of Mu-type opioid receptor (P33535 whole entry): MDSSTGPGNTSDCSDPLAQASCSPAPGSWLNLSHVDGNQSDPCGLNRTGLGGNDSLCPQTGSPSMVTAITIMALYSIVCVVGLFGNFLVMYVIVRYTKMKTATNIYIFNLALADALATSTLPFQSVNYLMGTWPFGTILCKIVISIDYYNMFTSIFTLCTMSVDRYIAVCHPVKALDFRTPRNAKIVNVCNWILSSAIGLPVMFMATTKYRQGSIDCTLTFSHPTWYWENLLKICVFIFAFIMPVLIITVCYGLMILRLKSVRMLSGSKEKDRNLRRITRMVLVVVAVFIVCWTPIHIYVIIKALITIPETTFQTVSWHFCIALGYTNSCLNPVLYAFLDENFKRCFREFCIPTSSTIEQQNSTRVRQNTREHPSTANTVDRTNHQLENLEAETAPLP
# Sequence of Kappa-type opioid receptor (P41144 whole entry): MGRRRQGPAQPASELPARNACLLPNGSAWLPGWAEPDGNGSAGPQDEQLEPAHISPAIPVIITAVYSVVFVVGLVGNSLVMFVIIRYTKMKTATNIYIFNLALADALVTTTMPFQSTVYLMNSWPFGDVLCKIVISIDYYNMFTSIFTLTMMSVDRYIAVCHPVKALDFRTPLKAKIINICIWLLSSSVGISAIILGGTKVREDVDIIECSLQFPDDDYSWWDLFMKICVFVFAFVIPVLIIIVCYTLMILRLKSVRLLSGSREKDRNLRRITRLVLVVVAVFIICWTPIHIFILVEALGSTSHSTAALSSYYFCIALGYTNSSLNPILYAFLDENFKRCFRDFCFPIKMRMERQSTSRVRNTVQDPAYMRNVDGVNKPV
Compound,ED50 (Mus musculus [1]) [µmol/kg],AD50 (Mus musculus [2]) [µM/kg],Kd [3] [µM],Kd [4] [µM],Kd (Mu-type opioid receptor) [µM],AD50 (Mus musculus [5])
C=CCN1CC[C@]23c4c5ccc(O)c4O[C@H]2[C@@H](O)C=C[C@H]3[C@H]1C5 [NALORPHINE],828,2,–,–,–,–
CCOC(=O)[C@]1(c2cccc(O)c2)CCCN(CCc2ccccc2)[C@H]1C,> 198,>198,2.6,0.17,0.38,–
C=CCN1CCC[C@](C(=O)OCC)(c2cccc(O)c2)C1,> 229,>192,0.45,0.715,0.026,–
CCOC(=O)C1(c2ccccc2)CCN(C)CC1 [MEPERIDINE],25,–,–,–,–,inactive
CCOC(=O)[C@]1(c2cccc(O)c2)CCCN(C)[C@H]1C,> 510,14,1.9,0.91,0.178,–
C=CCN1CCC[C@](C(=O)OCC)(c2cccc(O)c2)[C@@H]1C,> 118,112,0.83,0.77,0.31,–
CCOC(=O)[C@]1(c2cccc(O)c2)CCCN(C)C1,> 290,24,2.2,4,0.036,–
CCOC(=O)[C@]1(c2cccc(O)c2)CCCN(CC2CC2)[C@H]1C,> 452,75,0.83,0.625,0.154,–
CCOC(=O)[C@]1(c2cccc(O)c2)CCCN(CC2CC2)C1,68,19,0.12,0.26,0.008,–
